# Active and inactive are the calls of the source. The calls are words filed in the database; no cut-off is given here.
# Experiments:
# [1] = Kinetic solubility of the compound in pH 7.4 PBS incubated for 24 hrs by UPLC/MS analysis; assay type: physicochemical; conditions: buffer, pH 7.4, 24 h
# [2] = Metabolic stability in mouse plasma assessed as half life measured upto 120 mins by LC-MS/MS analysis; assay type: ADME, cell-free
# Outline: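 Compound at 2 µM final incubated at 37 °C for up to 2 h in mouse plasma with 5 % DMSO; sampled at 0, 5, 15, 30, 60, 120 min into cold acetonitrile with internal standard, centrifuged, supernatant diluted 1:1 with water and quantified by LC-MS/MS.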
# [3] = Metabolic stability in mouse liver microsomes assessed as half life preincubated with microsomes for 15 mins followed by NADPH addition and measured upto 60 mins by LC-MS/MS analysis; assay type: ADME, Microsome; conditions: time < 75 min
# Outline: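 Compound at 4.6 µM final preincubated 15 min at 37 °C with mouse liver microsomes in 0.1 M Tris-HCl pH 7.4, then NADPH, G6P, G6PDH and MgCl2 added; sampled at 0, 5, 15, 30, 60 min into cold acetonitrile with internal standard. LC-MS/MS with positive ESI; percent remaining versus t = 0; half-life from one-phase decay non-linear regression.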
# [4] = tested on: HEK293; experiment: Cytotoxicity against HEK293 cells assessed as inhibition of cell growth at 100 uM incubated for 24 to 48 hrs by MTT assay; assay type: toxicity, cell-based; conditions: human, hek293, 100 µM, time 24-48 hrs
# Outline: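 HEK-293 cells grown in DMEM with 2 mM L-glutamine, 10 % heat-inactivated FBS, 1 % penicillin/streptomycin, 37 °C, 5 % CO2; seeded 10,000 cells/well, treated 24 h after seeding for 24 or 48 h, vehicle DMSO 0.5 % final. MTT 0.5 mg/ml for 2 h, formazan dissolved in ethanol, absorbance 570 nm (ref 650 nm); 8 serial dilutions in triplicate, three independent experiments, mean ± SD.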
# [5] = biological target: Replicase polyprotein 1ab (Severe acute respiratory syndrome coronavirus 2) (UniProt P0DTD1); experiment: (§1) Inhibition of SARS-CoV-2 RdRp using ATP substrate preincubated with compound for 30 mins followed by substrate addition and measured after 30 mins by Alphascreen microplate reader analysis; conditions: time 60.0 min
# [6] = biological target: Replicase polyprotein 1ab (Severe acute respiratory syndrome coronavirus 2, UniProt P0DTD1); experiment: as §1
# [7] = tested on: SARS-CoV-2; experiment: Antiviral activity against SARS-CoV-2 human/Czech Republic/951/2020 infected in African green monkey Vero cells pretreated […] followed by viral infection and measured after 48 hrs by viral titer reduction assay; assay type: functional, organism-based; conditions: Severe acute respiratory syndrome coronavirus 2, human/Czech Republic/951/2020, Vero
Compound,Kinetic_solubility [1] [µM],half-life [2] [h],half-life [3] [h],also measured
O=c1cc(CCc2ccc(O)c(O)c2)oc2cccc(O)c12,67,> 1,> 2,
O=c1cc(/C=C/c2ccc(O)c(O)c2)oc2cccc(O)c12,< 1,,,
O=c1cc(-c2ccc(O)c(O)c2)oc2cc(O)cc(O)c12 [LUTEOLIN],,> 1,> 2,
CCCCOc1c(-c2ccc(O)c(O)c2)oc2cc(O)cc(O)c2c1=O,156,> 1,> 2,Activity [4]: Non-Toxic
O=C(Nc1ccc(O)c(O)c1)c1cc(=O)c2c(O)cccc2o1,65,1,1.38,
O=c1c(OCCO)c(-c2ccc(O)c(O)c2)oc2cc(O)cc(O)c12,167,> 1,> 2,Activity [4]: Non-Toxic
O=C(NCCNC(=S)Nc1ccc(O)c(O)c1)c1cc(=O)c2c(O)cccc2o1,< 1,,,
O=c1cc(C(CCCC(F)(F)F)c2ccc(O)c(O)c2)oc2cccc(O)c12 (stereo not drawn),,,,inhibition [5]: inactive
Cc1c(-c2ccc(O)c(O)c2)oc2cc(O)cc(O)c2c1=O,32,,,
O=c1cc(Cc2ccc(O)c(O)c2)oc2cccc(O)c12,63,> 1,> 2,
O=c1c(OCCCO)c(-c2ccc(O)c(O)c2)oc2cc(O)cc(O)c12,,1,1.5,Activity [4]: Non-Toxic
CCCCc1c(-c2ccc(O)c(O)c2)oc2cc(O)cc(O)c2c1=O,< 1,,,IC50 [6]: 6 µM
CC(c1ccc(O)c(O)c1)c1cc(=O)c2c(O)cccc2o1 (stereo not drawn),165,> 1,> 2,Activity [4]: Non-Toxic
O=c1c(O)c(-c2ccc(O)c(O)c2)oc2cc(O)cc(O)c12 [QUERCETIN],,> 1,0.117,
CCCc1c(-c2ccc(O)c(O)c2)oc2cc(O)cc(O)c2c1=O,13,,,
O=C(N[C@@H](Cc1ccc(O)cc1)C(=O)O)c1cc(-c2ccccc2)c(=O)n2c1sc1ccc(OC3CCCCC3)cc12,,,,EC50 [7]: 0.65 µM
O=C(Oc1ccc(O)c(O)c1)c1cc(=O)c2c(O)cccc2o1,< 1,,,
CCCCC(c1ccc(O)c(O)c1)c1cc(=O)c2c(O)cccc2o1 (stereo not drawn),,,,IC50 [6]: > 100 µM

# Reference: ChEMBL document CHEMBL5223176, “Design, synthesis, docking, and biochemical characterization of non-nucleoside SARS-CoV-2 RdRp inhibitors” (Bioorg Med Chem, 2023)
